Data: ChEMBL document CHEMBL4261556, “Design, Synthesis and Structure-Activity Relationships of (±)-Isochaihulactone Derivatives” (Medchemcomm, 2017)

How the values were obtained:
A549 [1] = test: Antiproliferative activity against human A549 cells after 72 hrs by SRB assay; type: functional, cell-based
MDA-MB-231 = test: Antiproliferative activity against human MDA-MB-231 cells after 72 hrs by SRB assay; type: functional, cell-based
Method in brief: (§1)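 Cells grown in RPMI-1640 with 2 mM L-glutamine, 25 mM HEPES, 10% FBS, penicillin/streptomycin and amphotericin B. KB-VIN maintained with 100 nM vincristine. Freshly trypsinized cells seeded at 4000–7500 per well, depending on doubling time, together with compounds for 72 h. Fixed in 10% TCA, stained with 0.04% SRB, dye solubilized in 10 mM Tris base, absorbance read at 515 nm.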

KB = test: Antiproliferative activity against human KB cells after 72 hrs by SRB assay; type: functional, cell-based; method in brief: as §1
[2] = Antiproliferative activity against human KBVIN cells after 72 hrs by SRB assay; type: functional, cell-based; method in brief: as §1
A549 [3] = test: Cell cycle arrest in human A549 cells assessed as accumulation after 24 hrs by propidium iodide staining based flow cytometry; type: functional
Method in brief: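 A549 cells seeded at 75 000 per well 24 h before dosing, then treated 24 h at 1× or 3× the IC50 concentration. DMSO and 20 nM combretastatin A-4 served as controls. Floating plus trypsinized cells pooled, fixed in 70% EtOH overnight at –20 °C, stained with propidium iodide 30 min at 37 °C. DNA content analysed by flow cytometry for G2/M population.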

Structure (SMILES)	IC50 (A549 [1]; Homo sapiens, A549, 72 h) [µM]	IC50 (MDA-MB-231; Homo sapiens, MDA-MB-231, 72 h) [µM]	IC50 (KB; Homo sapiens, KB, 72 h) [µM]	IC50 ([2]; Homo sapiens, KBVIN, 72 h) [µM]	IC50 (A549 [1]; a549) [µM]	IC50 (MDA-MB-231; mda-mb-231) [µM]	IC50 (KB; kb) [µM]	IC50 [2] [µM]	Activity (A549 [3])
COc1cc(/C=C2\C(=O)OC\C2=C\c2ccc3c(c2)OCO3)cc(OC)c1OC	35.2	> 40	34	28.3					
COc1cc(/C=C2\C(=O)OCC2Cc2ccc3c(c2)OCO3)cc(OC(=O)CN(C)C)c1OC (stereo not given) [listing 1 of 3 here]		9.04	4.98	4.51	3.32				
COc1cc(/C=C2\C(=O)OCC2Cc2ccc3c(c2)OCO3)cc(OC)c1OC(=O)CN(C)C (stereo not given) [listing 1 of 2 here]	6.15					29	18.1	17.6	
COc1cc(/C=C2\C(=O)OC\C2=C\c2ccc3c(c2)OCO3)cc(OC(=O)CN(C)C)c1OC	> 40	> 40	> 40	> 40					
COc1cc(/C=C2\C(=O)OCC2Cc2ccc3c(c2)OCO3)cc(OC)c1OC(=O)[C@@H](N)Cc1ccccc1 (stereo not given in full)	5.97	9.73	9.2	7.59					
COc1cc(/C=C2\C(=O)OC\C2=C\c2ccc3c(c2)OCO3)cc(OC)c1OC(=O)[C@@H](N)Cc1ccccc1	> 40	> 40	> 40	> 40					
COc1cc(/C=C2\C(=O)OC\C2=C\c2ccc3c(c2)OCO3)cc(OC)c1OC(=O)CN(C)C	> 40	> 40	> 40	> 40					
COc1cc(/C=C2\C(=O)OC\C2=C\c2ccc3c(c2)OCO3)cc(OC(=O)[C@@H](N)Cc2ccccc2)c1OC	> 40	> 40	> 40	> 40					
COc1cc(/C=C2\C(=O)OCC2Cc2ccc3c(c2)OCO3)cc(OC)c1OC(=O)CN(C)C (stereo not given) [listing 2 of 2 here]					5.93	9.37	8.71	7.06	
COc1cc(/C=C2\C(=O)OCC2Cc2ccc3c(c2)OCO3)cc(OC(=O)CN(C)C)c1OC (stereo not given) [listing 2 of 3 here]	5.02					8.91	5.53	5.34	
COc1cc(/C=C2\C(=O)OC\C2=C\c2ccc3c(c2)OCO3)cc(OC)c1O	> 40	> 40	> 40	> 40					
Cc1cc(/C=C2\C(=O)OCC2Cc2ccc3c(c2)OCO3)ccc1F (stereo not given)	5.72	8.81	6.47	5.51					
COc1cc(/C=C2\C(=O)OCC2Cc2ccc3c(c2)OCO3)cc(OC(=O)[C@@H](N)Cc2ccccc2)c1OC (stereo not given in full)	4.8	8.8	5.4	4.95					
COc1cc(/C=C2\C(=O)OCC2Cc2ccc3c(c2)OCO3)cc(OC)c1OC (racemic)	5.5	5.88	9.9	5.51					Dose-dependent effect
COc1cc(/C=C2\C(=O)OCC2Cc2ccc3c(c2)OCO3)cc(OC(=O)CN(C)C)c1OC (stereo not given) [listing 3 of 3 here]									Dose-dependent effect
COc1cc(/C=C2\C(=O)OC\C2=C\c2ccc3c(c2)OCO3)cc(O)c1OC	31.2	> 40	34	29					
COc1cc(/C=C2\C(=O)OCC2Cc2ccc3c(c2)OCO3)cc(OC)c1O (stereo not given)	6.17	> 40	11.5	6.78					
COc1cc(/C=C2\C(=O)OCC2Cc2ccc3c(c2)OCO3)cc(O)c1OC (stereo not given)	4.32	8.55	5.18	4.84					
Cc1cc(/C=C2\C(=O)OC\C2=C\c2ccc3c(c2)OCO3)ccc1F	> 40	> 40	> 40	> 40					
COc1ccc(/C=C\c2cc(OC)c(OC)c(OC)c2)cc1O									Dose-dependent effect
